The values that follow come from ChEMBL document CHEMBL1132144, “Synthesis of 9-O-substituted derivatives of 9-hydroxy-5, 6-dimethyl-6H-pyrido[4,3-b]carbazole-1-carboxylic acid (2-(dimethylamino)ethyl)amide and their 10- and 11-methyl analogues with improved antitumor activity” (J Med Chem, 1999).

For one experiment, the system named is B16. Put plainly: Inhibition of murine B16 melanoma cell proliferation measured by the MTT assay. The experiment is classed as functional, cell-based. The following applies: Mus musculus. Summed up:
(§1)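 Murine L1210 leukemia and B16 melanoma cells were grown in RPMI 1640 with 10% fetal calf serum, 2 mM L-glutamine, penicillin/streptomycin and 10 mM HEPES (pH 7.4). Cells were exposed to nine serial drug dilutions in triplicate for about four doubling times (L1210 48 h, B16 96 h), then read by microculture tetrazolium (MTT) assay. IC50 is the concentration halving optical density versus untreated controls, averaged over ≥2 independent experiments.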
Background: Tetrazolium dyes change colour on reduction, which living cells bring about.

The next experiment has as its system L1210. As to the kind of experiment: Inhibition of murine L1210 leukemia cell proliferation measured by the MTT assay. The class given is functional, cell-based. As to conditions: Mus musculus. In outline: as §1
Experiment [1] has as its system Mus musculus. As to the kind of experiment: Long-term survivors among 14 mice infected with P388 leukemia, scored on day 60 at 40 mg/kg dose on day 1. The experiment is classed as functional. Summed up: (§2)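 B6D2F1 mice in groups of 6–7 were inoculated ip on day 0 with 10^6 P388 cells. Dihydrochloride salts were dissolved in water and given iv on day 1 or on days 1, 5 and 9. Doses ranged from a low nontoxic dose to a toxic one. Long-term survivors were counted at day 60.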

For experiment [2], the system named is Mus musculus. As to the kind of experiment: Percent median survival time of mice injected with P388 leukemia, at a subcutaneous compound dose of 20 mg/kg. The experiment is classed as functional.
The species entered for experiment [3] is Mus musculus. Put plainly: Long-term survivors among 14 mice infected with B16 melanoma, scored on day 90 at optimal dose on days 1-9.
The test system of experiment [4] is Mus musculus. Put plainly: Percent median survival time of mice injected with P388 leukemia, at a intravenous compound dose of 40 mg/kg.
For experiment [5], the system named is Mus musculus. Put plainly: Percent median survival time of mice injected with B16 melanoma, at a intraperitoneal compound dose of 2.5-5 mg/kg.
In experiment [6] the test system is Mus musculus. As to the kind of experiment: Long-term survivors among 12 mice infected with P388 leukemia, scored on day 60 at 10 mg/kg dose. The class given is functional. In outline: as §2
The subject of experiment [7] is Mus musculus. As to the kind of experiment: Long-term survivors among 18 mice infected with P388 leukemia, scored on day 60 at 40 mg/kg dose. The class given is functional. In outline:
as §2

The test system of experiment [8] is Mus musculus. As to the kind of experiment: Percent median survival time of mice intraperitoneally injected with P388 leukemia was determined from tested at 10 mg/kg at day1,5,9 dose to that of control. The class given is functional. In outline:
(§3)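 P388 leukemia in B6D2F1 mice (groups of 6–7), 10^6 cells inoculated ip on day 0. Dihydrochloride salts were dissolved in water and given iv on day 1 or on days 1, 5, 9. Three doses were tested, then five if active. %T/C = median survival treated/control × 100, reported at the optimal dose (no toxic death, weight loss <20%), from one or two representative experiments.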

The test system of experiment [9] is Mus musculus. As to the kind of experiment: Percent median survival time of mice intraperitoneally injected with P388 leukemia was determined from tested at 40 mg/kg at day1 dose to that of control. The experiment is classed as functional. As to conditions: route intraperitoneal. In outline: as §3
Experiment [10] concerns Mus musculus. As to the kind of experiment: Long-term survivors among 14 mice infected with B16 melanoma, scored on day 90 at 2.5 mg/kg dose.
Experiment [11] deals with Mus musculus. Put plainly: Percent median survival time of mice injected with B16 melanoma, at a intraperitoneal compound dose of 2.5 mg/kg.
Experiment [12] concerns Mus musculus. As to the kind of experiment: Long-term survivors among 6 mice infected with P388 leukemia, scored on day 60 at 40 mg/kg dose on day 1, 5, 9. The class given is functional. Summed up:
as §2

The test system of experiment [13] is Mus musculus. Put plainly: Long-term survivors among 7 mice infected with P388 leukemia, scored on day 90 at 10 mg/kg dose. The experiment is classed as functional.
In experiment [14] the test system is Mus musculus. Put plainly: Long-term survivors among 6 mice infected with P388 leukemia, scored on day 60 at 40 mg/kg dose on day 1. The experiment is classed as functional. In outline: as §2
Experiment [15] has as its system Mus musculus. Put plainly: Percent median survival time of mice intraperitoneally injected with P388 leukemia was determined from tested at 40 mg/kg at day1,5,9 dose to that of control. The class given is functional. As to conditions: route intraperitoneal. Summed up: as §3
The test system of experiment [16] is Mus musculus. As to the kind of experiment: Percent median survival time of mice injected with B16 melanoma, at a intraperitoneal compound dose of 10 mg/kg.
The subject of experiment [17] is Mus musculus. Put plainly: Long-term survivors among 6 mice infected with P388 leukemia, scored on day 60 at 60 mg/kg dose on day 1. The experiment is classed as functional. Summed up: as §2
Experiment [18] deals with Mus musculus. As to the kind of experiment: Long-term survivors among 6 mice infected with B16 melanoma, scored on day 90 at 10 mg/kg dose.
Experiment [19] concerns Mus musculus. As to the kind of experiment: Percent median survival time of mice injected with P388 leukemia, at a intravenous compound dose of 60 mg/kg.
Experiment [20] has as its system Mus musculus. Put plainly: Long-term survivors among 7 mice infected with P388 leukemia, scored on day 90 at 5 mg/kg dose. The experiment is classed as functional.
For experiment [21], the system named is Mus musculus. As to the kind of experiment: Long-term survivors among 6 mice infected with P388 leukemia, scored on day 60 at 20 mg/kg dose on day 1. The class given is functional. In outline: as §2
Experiment [22] deals with Mus musculus. Put plainly: Long-term survivors among 6 mice infected with P388 leukemia, scored on day 60 at 20 mg/kg dose on day 1, 5, 9. The experiment is classed as functional. Summed up:
as §2

Experiment [23] relates to Mus musculus. As to the kind of experiment: Percent median survival time of mice intraperitoneally injected with P388 leukemia was determined from tested at 20 mg/kg at day1 dose to that of control. The experiment is classed as functional. The following applies: route intraperitoneal. In outline:
as §3

Experiment [24] has as its system Mus musculus. As to the kind of experiment: Percent median survival time of mice intraperitoneally injected with P388 leukemia was determined from tested at 20 mg/kg at day1,5,9 dose to that of control. The class given is functional. As to conditions: route intravenous. In outline:
as §3

Experiment [25] deals with Mus musculus. As to the kind of experiment: Percent median survival time of mice injected with B16 melanoma, at a intraperitoneal compound dose of 5 mg/kg.
The test system of experiment [26] is Mus musculus. As to the kind of experiment: Long-term survivors among 6 mice infected with P388 leukemia, scored on day 60 at 7.5 mg/kg dose. The class given is functional. In outline: as §2
The subject of experiment [27] is Mus musculus. Put plainly: Long-term survivors among 6 mice infected with P388 leukemia, scored on day 60 at 20 mg/kg dose. The experiment is classed as functional. Summed up: as §2
In experiment [28] the test system is Mus musculus. As to the kind of experiment: Long-term survivors among 7 mice infected with B16 melanoma, scored on day 90 at 20 mg/kg dose.
Experiment [29] concerns Mus musculus. As to the kind of experiment: Percent median survival time of mice injected with P388 leukemia, at a intravenous compound dose of 7.5 mg/kg.
The subject of experiment [30] is Mus musculus. As to the kind of experiment: Percent median survival time of mice injected with B16 melanoma, at a intraperitoneal compound dose of 0.5 mg/kg.

What is called IC50 is the concentration that gives 50% inhibition. A high value points to weaker potency. Broadly, the T/C is the ratio of treated to control. Regarding `Cc1c2c(C(=O)NCCN(C)C)nccc2c(C)c2c1c1cc(OC(=O)CCCCC(=O)O)ccc1n2C`, the results for the IC50 in the experiment with B16 and in the experiment with L1210 were 6.3 nM and 45.9 nM, respectively. Besides, the results for the LTS in the experiment with Mus musculus [1] and in the experiment filed under Mus musculus [3] were 11 and 4, respectively. The T/C in the experiment with Mus musculus [2] is reported as above 600%; in the experiment with Mus musculus [4] it was above 600%; in the experiment on Mus musculus [5], 361%.

`Cc1c2c(C(=O)NCCN(C)C)nccc2c(C)c2c1c1cc(O)ccc1n2C`: the IC50 in the experiment with B16 turned out to be 3.4 nM; in the experiment on L1210 it was 13.4 nM. The values for the LTS with Mus musculus [6], in the experiment on Mus musculus [7] and with Mus musculus [10] were 9, 15 and 1, respectively. The results for the T/C in the experiment on Mus musculus [8], with Mus musculus [9] and in the experiment on Mus musculus [11] were above 600%, above 600% and 166%, respectively.

With `Cc1c2ccnc(C(=O)NCCN(C)C)c2cc2c3cc(OC(=O)N4CCC(N5CCCCC5)CC4)ccc3n(C)c12`, the values for the IC50 in the experiment with B16 and with L1210 were 2690 nM and 696 nM, respectively. Besides, the LTS in the experiment with Mus musculus [12], in the experiment on Mus musculus [13] and with Mus musculus [14] was 0 throughout. Also, the T/C turned out to be 133% in the experiment with Mus musculus [9], 169% in the experiment on Mus musculus [15] and 161% in the experiment with Mus musculus [16].

Turning to `CC(=O)Oc1ccc2c(c1)c1cc3c(C(=O)NCCN(C)C)nccc3c(C)c1n2C`, the IC50 in the experiment on B16 came to 6.1 nM; with L1210, 5.1 nM. The LTS in the experiment on Mus musculus [12] stood at 0; in the experiment on Mus musculus [17], 1; in the experiment with Mus musculus [18] it was 0. Moreover, the results for the T/C in the experiment on Mus musculus [4], in the experiment on Mus musculus [19] and with Mus musculus [16] were 275%, 214% and 182%, respectively.

In the case of `Cc1c2ccnc(C(=O)NCCN(C)C)c2cc2c3cc(OCC4C[C@@H]4c4ccccc4)ccc3n(C)c12` (some centres not stated), the IC50 with B16 is 279 nM; with L1210, 374 nM. The LTS in the experiment with Mus musculus [20], with Mus musculus [21] and in the experiment with Mus musculus [22] was 0 in each case. The figures for the T/C in the experiment on Mus musculus [23], in the experiment with Mus musculus [24] and in the experiment on Mus musculus [25] were 102%, 99% and 94%, respectively.

For `Cc1c2cc[n+](C)cc2c(C)c2c1[nH]c1ccc(O)cc12` [ELLIPTINIUM], the IC50 with B16 was 106 nM; in the experiment on L1210 it was 54.6 nM. The LTS with Mus musculus [26], in the experiment with Mus musculus [27] and with Mus musculus [28] was 0 throughout. Further, the results for the T/C in the experiment with Mus musculus [2], in the experiment with Mus musculus [29] and in the experiment with Mus musculus [30] were 138%, 112% and 133%, respectively.
